# In ChEMBL document CHEMBL4689842, “EUbOPEN Chemogenomics Library wave 1” (2021):
# System: U2OS
# Experiment: Multiplex assay against U2OS
# Assay type: toxicity, cell-based
# Conditions: human
# Method in brief: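 Values for tubulin, mitochondrial-mass and membrane-permeability phenotypes are per cents of cells with healthy nuclei. These cells were identified by CellPathfinder machine-learning gating of live cells that had been stained at seeding with Hoechst33342, BioTracker Green Microtubule Cytoskeleton Dye, MitoTracker Red and Annexin V Alexa Fluor 680 and imaged on a CQ1 microscope at 37°C and 5% CO2 after compound addition. The gating first set Hoechst high-intensity objects apart from normal cells, then split normal cells into healthy, pyknosed or fragmented nuclei, and pyknosed cells into mitotic or apoptotic.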
# [1] = 12 h, 1 µM, compound concentration 1 uM, replicate 1
# [2] = 12 h, 1 µM, compound concentration 1 uM, replicate 2
# [3] = 12 h, 10 µM, compound concentration 10 uM, replicate 1
# [4] = 12 h, 10 µM, compound concentration 10 uM, replicate 2
# [5] = 24 h, 1 µM, compound concentration 1 uM, replicate 1
# [6] = 24 h, 1 µM, compound concentration 1 uM, replicate 2
# [7] = 24 h, 10 µM, compound concentration 10 uM, replicate 1
# [8] = 24 h, 10 µM, compound concentration 10 uM, replicate 2
# [9] = 48 h, 1 µM, compound concentration 1 uM, replicate 1
# [10] = 48 h, 1 µM, compound concentration 1 uM, replicate 2
# [11] = 48 h, 10 µM, compound concentration 10 uM, replicate 1
# [12] = 48 h, 10 µM, compound concentration 10 uM, replicate 2
compound,measurement,setting,value
O=C1NCN(c2ccccc2)C12CCN(CCCOc1ccc(F)cc1)CC2 [SPIRAMIDE],Population Apoptotic (%),[1],22%
same,Population Fragmented Nuclei (%),[1],16%
same,Population Healthy Nuclei (%),[1],77%
same,Population Hoechst High Intensity Objects (%),[1],6%
same,Population Membrane Permeable-Phenotype (%),[1],1%
same,Population Mitochondria Different-Phenotype (%),[1],9%
same,Population Mitotic Cells (%),[1],77%
same,Population Normal (%),[1],93%
same,Population Pyknosed Nuclei (%),[1],6%
same,Population Tubulin-Different-Phenotype (%),[1],10%
same,Total Cell Count,[1],210
same,Population Apoptotic (%),[2],0%
same,Population Fragmented Nuclei (%),[2],10%
same,Population Healthy Nuclei (%),[2],88%
same,Population Hoechst High Intensity Objects (%),[2],7%
same,Population Membrane Permeable-Phenotype (%),[2],0%
same,Population Mitochondria Different-Phenotype (%),[2],10%
same,Population Mitotic Cells (%),[2],100%
same,Population Normal (%),[2],92%
same,Population Pyknosed Nuclei (%),[2],1%
same,Population Tubulin-Different-Phenotype (%),[2],6%
same,Total Cell Count,[2],74
same,Population Apoptotic (%),[3],36%
same,Population Fragmented Nuclei (%),[3],16%
same,Population Healthy Nuclei (%),[3],51%
same,Population Hoechst High Intensity Objects (%),[3],10%
same,Population Membrane Permeable-Phenotype (%),[3],4%
same,Population Mitochondria Different-Phenotype (%),[3],74%
same,Population Mitotic Cells (%),[3],63%
same,Population Normal (%),[3],90%
same,Population Pyknosed Nuclei (%),[3],31%
same,Population Tubulin-Different-Phenotype (%),[3],50%
same,Total Cell Count,[3],145
same,Population Apoptotic (%),[4],50%
same,Population Fragmented Nuclei (%),[4],3%
same,Population Healthy Nuclei (%),[4],88%
same,Population Hoechst High Intensity Objects (%),[4],8%
same,Population Membrane Permeable-Phenotype (%),[4],2%
same,Population Mitochondria Different-Phenotype (%),[4],27%
same,Population Mitotic Cells (%),[4],50%
same,Population Normal (%),[4],91%
same,Population Pyknosed Nuclei (%),[4],7%
same,Population Tubulin-Different-Phenotype (%),[4],12%
same,Total Cell Count,[4],91
same,Population Apoptotic (%),[5],27%
same,Population Fragmented Nuclei (%),[5],8%
same,Population Healthy Nuclei (%),[5],80%
same,Population Hoechst High Intensity Objects (%),[5],7%
same,Population Membrane Permeable-Phenotype (%),[5],0%
same,Population Mitochondria Different-Phenotype (%),[5],5%
same,Population Mitotic Cells (%),[5],72%
same,Population Normal (%),[5],92%
same,Population Pyknosed Nuclei (%),[5],11%
same,Total Cell Count,[5],229
same,Population Apoptotic (%),[6],0%
same,Population Fragmented Nuclei (%),[6],7%
same,Population Healthy Nuclei (%),[6],89%
same,Population Hoechst High Intensity Objects (%),[6],6%
same,Population Membrane Permeable-Phenotype (%),[6],2%
same,Population Mitochondria Different-Phenotype (%),[6],7%
same,Population Mitotic Cells (%),[6],100%
same,Population Normal (%),[6],93%
same,Population Pyknosed Nuclei (%),[6],3%
same,Population Tubulin-Different-Phenotype (%),[6],7%
same,Total Cell Count,[6],76
same,Population Apoptotic (%),[7],41%
same,Population Fragmented Nuclei (%),[7],18%
same,Population Healthy Nuclei (%),[7],32%
same,Population Hoechst High Intensity Objects (%),[7],8%
same,Population Membrane Permeable-Phenotype (%),[7],10%
same,Population Mitochondria Different-Phenotype (%),[7],71%
same,Population Mitotic Cells (%),[7],58%
same,Population Normal (%),[7],91%
same,Population Pyknosed Nuclei (%),[7],48%
same,Population Tubulin-Different-Phenotype (%),[7],31%
same,Total Cell Count,[7],173
same,Population Apoptotic (%),[8],27%
same,Population Fragmented Nuclei (%),[8],3%
same,Population Healthy Nuclei (%),[8],78%
same,Population Hoechst High Intensity Objects (%),[8],6%
same,Population Membrane Permeable-Phenotype (%),[8],2%
same,Population Mitochondria Different-Phenotype (%),[8],21%
same,Population Mitotic Cells (%),[8],72%
same,Population Normal (%),[8],93%
same,Population Pyknosed Nuclei (%),[8],18%
same,Population Tubulin-Different-Phenotype (%),[8],10%
same,Total Cell Count,[8],118
same,Population Apoptotic (%),[9],25%
same,Population Fragmented Nuclei (%),[9],9%
same,Population Healthy Nuclei (%),[9],85%
same,Population Hoechst High Intensity Objects (%),[9],4%
same,Population Membrane Permeable-Phenotype (%),[9],1%
same,Population Mitochondria Different-Phenotype (%),[9],12%
same,Population Mitotic Cells (%),[9],75%
same,Population Normal (%),[9],95%
same,Population Pyknosed Nuclei (%),[9],4%
same,Population Tubulin-Different-Phenotype (%),[9],8%
same,Total Cell Count,[9],288
same,Population Apoptotic (%),[10],16%
same,Population Fragmented Nuclei (%),[10],8%
same,Population Healthy Nuclei (%),[10],84%
same,Population Hoechst High Intensity Objects (%),[10],1%
same,Population Membrane Permeable-Phenotype (%),[10],0%
same,Population Mitochondria Different-Phenotype (%),[10],10%
same,Population Mitotic Cells (%),[10],83%
same,Population Normal (%),[10],98%
same,Population Pyknosed Nuclei (%),[10],6%
same,Population Tubulin-Different-Phenotype (%),[10],9%
same,Total Cell Count,[10],106
same,Population Apoptotic (%),[11],67%
same,Population Fragmented Nuclei (%),[11],32%
same,Population Healthy Nuclei (%),[11],21%
same,Population Hoechst High Intensity Objects (%),[11],12%
same,Population Membrane Permeable-Phenotype (%),[11],12%
same,Population Mitochondria Different-Phenotype (%),[11],58%
same,Population Mitotic Cells (%),[11],32%
same,Population Normal (%),[11],87%
same,Population Pyknosed Nuclei (%),[11],45%
same,Population Tubulin-Different-Phenotype (%),[11],28%
same,Total Cell Count,[11],265
same,Population Apoptotic (%),[12],16%
same,Population Fragmented Nuclei (%),[12],13%
same,Population Healthy Nuclei (%),[12],78%
same,Population Hoechst High Intensity Objects (%),[12],9%
same,Population Membrane Permeable-Phenotype (%),[12],11%
same,Population Mitochondria Different-Phenotype (%),[12],16%
same,Population Mitotic Cells (%),[12],83%
same,Population Normal (%),[12],90%
same,Population Pyknosed Nuclei (%),[12],7%
same,Population Tubulin-Different-Phenotype (%),[12],18%
same,Total Cell Count,[12],182
